The record followed here is ChEMBL document CHEMBL5257120 (Bioorg Med Chem, 2023).

In data set [1] the test system is MDA-MB-231. Kind of data set: Cytotoxicity against human MDA-MB-231 cells incubated for 72 hrs by Sulphorhodamine assay. The class given is functional, cell-based. The note with it: MDA-MB-231, 72 h.
Data set [2] is described as follows: Cytotoxicity against african green monkey Vero cells incubated for 72 hrs by Sulphorhodamine assay. Type of data set: toxicity, cell-based. The note with it: African green monkey (Chlorocebus sabaeus).
A further data set concerns MCF7. Briefly: Cytotoxicity against human MCF7 cells incubated for 72 hrs by Sulphorhodamine assay. The class given is functional, cell-based. The note with it: MCF7, 72 h.
Data set [3] relates to K562. Kind of data set: Cytotoxicity against human K562 cells incubated for 72 hrs by Sulphorhodamine assay. Type of data set: functional, cell-based. The note with it: K562, 72 h.
A short description of data set [4]: Selectivity index, ratio of IC50 for african green monkey Vero cells to IC50 for human K562 cells. The class given is toxicity. The note with it: Vero cells versus K562 cells, read-out: Ratio IC50.
For a further data set, the species on record is Homo sapiens. Kind of data set: Selectivity ratio, ratio of inhibition of HDAC in human HeLa nuclear extract assessed as residual activity to inhibition of human recombinant HDAC6 assessed as residual activity. In short, it runs like this: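 Compounds at 20 μM tested by fluorometric assay on HeLa nuclear extract (class I/II HDACs) and on human recombinant HDAC6. Residual activity is expressed relative to untreated control. Selectivity is the ratio of PanHDAC to HDAC6 residual activity: ≥7 high, 2.5–6.9 moderate, <2.5 low.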

Data set [5] concerns the target T1, Tubulin (Homo sapiens) (UniProt P68371+Q9H4B7+P0DPH7+P68366+Q13509+Q71U36+P04350+Q3ZCM7+P07437+P68363+Q9BQE3+Q6PEY2+Q13885+Q9BVA1+Q9BUF5). Briefly: Induction of microtubule stabilization (unknown origin) at 5 uM. Type of data set: protein-complex assay.
The subject of data set [6] is MDA-MB-231. Briefly: Induction of cell cycle arrest in human MDA-MB-231 cells assessed as S phase arrest at 1.625 to 6.5 uM incubated for 24 hrs by propidium iodide staining based method. Type of data set: functional. The note with it: dose 1.625-6.5 µM.
The test system of data set [7] is K562. Briefly: Induction of cell cycle arrest in human K562 cells assessed as S phase arrest at 1.625 to 6.5 uM incubated for 24 hrs by propidium iodide staining based method. The class given is functional. The conditions noted are these: dose 1.625-6.5 µM.
The target of data set [8] is T1, Tubulin (Homo sapiens). Kind of data set: Induction of microtubule stabilization (unknown origin) at 1 to 5 uM. The class given is protein-complex assay. The conditions noted are these: dose 1-5 µM.
Data set [9] has as its target T1, Tubulin (Homo sapiens). Briefly: Induction of microtubule stabilization in human HeLa cells assessed as effect on cellular cytoskeletal network of tubulin at 5 to 10 uM incubated for 4 hrs by Alexa Fluor 488 staining based confocal microscopic analysis. The note with it: dose 5-10 µM. The class given is cell-based. In short, it runs like this:
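HeLa cells treated for 4 h at 5 and 10 μM. Microtubules immunostained with Alexa Fluor 488-conjugated anti-β-tubulin and imaged by confocal microscopy with a 60× Plan Apochromat objective. References: paclitaxel 5 nM, podophyllotoxin 5 μM.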

Data set [10] is described as follows: Antiinflammatory activity in mouse peritoneal macrophage assessed as reduction in LPS-induced TNFalpha production at 1 ug/ml. Type of data set: functional. The note with it: dose 1 µg/ml.
Data set [11] is described as follows: Antiinflammatory activity in mouse peritoneal macrophage assessed as reduction in LPS-induced TNFalpha production at 10 ug/ml. The class given is functional. The note with it: dose 10 µg/ml.
Data set [12] in a line: Antiinflammatory activity in mouse peritoneal macrophage assessed as inhibition of LPS-induced TNFalpha production at 1 ug/ml relative to control. The note with it: dose 1 µg/ml. Type of data set: functional. Details: scale not given: the % may be the effect or the level left.
Data set [13] can be described thus: Antiinflammatory activity in mouse peritoneal macrophage assessed as inhibition of LPS-induced TNFalpha production at 10 ug/ml relative to control. The class given is functional. Set-up: scale not given: the % may be the effect or the level left. The note with it: dose 10 µg/ml.
The nature of data set [14]: Antiinflammatory activity in mouse peritoneal macrophage assessed as reduction in LPS-induced IL6 production at 1 ug/ml. The conditions noted are these: dose 1 µg/ml. The class given is functional.
The nature of data set [15]: Antiinflammatory activity in mouse peritoneal macrophage assessed as reduction in LPS-induced IL6 production at 10 ug/ml. The class given is functional. The conditions noted are these: dose 10 µg/ml.
A short description of data set [16]: Antiinflammatory activity in mouse peritoneal macrophage assessed as inhibition of LPS-induced IL6 production at 1 ug/ml relative to control. The class given is functional. Details: scale not given: the % may be the effect or the level left. The conditions noted are these: dose 1 µg/ml.
The nature of data set [17]: Antiinflammatory activity in mouse peritoneal macrophage assessed as inhibition of LPS-induced IL6 production at 10 ug/ml relative to control. Type of data set: functional. Set-up: scale not given: the % may be the effect or the level left. The note with it: dose 10 µg/ml.
For data set [18], the system named is MDA-MB-231. Briefly: Induction of cell cycle arrest in human MDA-MB-231 cells assessed as S phase arrest at 0.285 to 1.14 uM incubated for 24 hrs by propidium iodide staining based method. Type of data set: functional. The conditions noted are these: dose 0.285-1.14 µM.

Structures are written as SMILES. Calls of active or inactive are those of the source. The calls are words filed in the database; no cut-off is given here.

The compound `CC/C(=C(\c1ccccc1)c1ccc(OCCN(C)C)cc1)c1ccccc1` [TAMOXIFEN] showed an IC50 in the data set on MDA-MB-231 [1] of 18.5 µM. The IC50 at 72 h in data set [2] is 36.2 µM.
Regarding `COc1cc2c(cc1OC)C(=O)C(Cc1ccc(CCC(=O)NO)cc1)C2` (stereo not drawn), the IC50 was 51.7 µM with MCF7, 32.6 µM in the data set with MDA-MB-231 [1] and 30.4 µM in the data set with K562 [3]. The IC50 at 72 h in [2] stood at 48.7 µM. Moreover, in data set [4], the selectivity ratio came to 1.6.
Consider `COc1ccc2c(c1)C/C(=C/c1ccc(C(=O)NOCc3ccccc3)cc1)C2=O`, for which the Ratio in the data set filed under Homo sapiens was > 7.
On to `CN1CCc2c(c3ccccc3n2Cc2ccc(C(=O)NO)cc2)C1` [TUBASTATIN A], for which, in the data set with K562 [3], the IC50 was 2.07 µM.
On to `CC(=O)O[C@H]1C(=O)[C@@]2(C)[C@H]([C@H](OC(=O)c3ccccc3)[C@]3(O)C[C@H](OC(=O)[C@H](O)[C@@H](NC(=O)c4ccccc4)c4ccccc4)C(C)=C1C3(C)C)[C@]1(OC(C)=O)CO[C@@H]1C[C@@H]2O`, for which the result on Tubulin (Homo sapiens) [5] was Active.
Regarding `COc1cc(C2c3c(cc(OC)c(OC)c3OC)C(=O)C2Cc2ccc(C(=O)NO)cc2)cc(OC)c1OC` (stereo not drawn), the IC50 in the data set with MCF7 was 87.5 µM; with MDA-MB-231 [1], > 100 µM; with K562 [3], 36.8 µM. The compound further showed an IC50 at 72 h in data set [2] of 91.8 µM. Further, the selectivity ratio in data set [4] stood at 2.5. The Ratio in the data set filed under Homo sapiens is > 7.
Take `COc1cc2c(cc1OC)C(=O)/C(=C\c1ccc(/C=C/C(=O)NOCc3ccccc3)cc1)C2`: the Ratio in the data set filed under Homo sapiens was 2.5.
For the compound `COc1cc2c(cc1OC)C(=O)/C(=C\c1ccc(/C=C/C(=O)NO)cc1)C2`, the 50% inhibitory concentration (IC50) in the data set on MCF7, with MDA-MB-231 [1] and in the data set on K562 [3] was > 100 µM each time. The same compound came in with an IC50 at 72 h in data set [2] of 129 µM. For the same compound, the selectivity ratio in [4] is > 1. In the data set filed under Homo sapiens, the Ratio entry was “inactive”.
Regarding `COc1ccc2c(c1)CC(Cc1ccc(CCC(=O)NO)cc1)C2=O` (stereo not drawn), the results for the IC50 with MCF7, with MDA-MB-231 [1] and in the data set with K562 [3] were 93.9 µM, > 100 µM and 61.8 µM, respectively. Moreover, the IC50 at 72 h in [2] was 114 µM. The selectivity ratio in [4] stood at 1.85.
`COc1cc(C2/C(=C/c3ccc(OCCCC(=O)NO)cc3)C(=O)c3cc(OC)c(OC)c(OC)c32)cc(OC)c1OC` (stereo not drawn): the figures for the IC50 in the data set on MCF7, in the data set on MDA-MB-231 [1] and with K562 [3] were 49.7 µM, 3.25 µM and 1.66 µM, respectively. In [2], half-maximal inhibition (IC50 at 72 h) was put at 47.2 µM. In addition, the selectivity ratio in [4] is 28.4. The outcome in the data set on MDA-MB-231 [6], in the data set on K562 [7], on Tubulin (Homo sapiens) [8] and on Tubulin (Homo sapiens) [9] was Active. In the data set filed under Homo sapiens, the Ratio was > 7. The Activity was 1180.12 pg/mL in [10]; 1046.79 pg/mL in [11]; 12.34% in data set [12]; 15.04% in data set [13]; 2730.53 pg/mL in data set [14]; 2648.31 pg/mL in [15]. The Activity in data set [16] was found to be 9.38%; in [17] it was 12.11%.
As to `COc1ccc2c(c1)C/C(=C/c1ccc(/C=C/C(=O)NO)cc1)C2=O`, the results for the IC50 in the data set on MCF7, in the data set on MDA-MB-231 [1] and in the data set with K562 [3] were 97.5 µM, > 100 µM and > 100 µM, respectively. This compound also gave an IC50 at 72 h in data set [2] of 100 µM. Also, the selectivity ratio in data set [4] was ≤ 1. Besides, the Ratio in the data set filed under Homo sapiens is > 7.
As for `COc1cc([C@@H]2c3cc4c(cc3[C@H](O)[C@H]3COC(=O)[C@H]23)OCO4)cc(OC)c1OC` [PODOFILOX], the values for the IC50 in the data set on MCF7, in the data set with MDA-MB-231 [1] and in the data set with K562 [3] were 10 µM, 20.2 µM and 18.4 µM, respectively.
`COc1cc2c(cc1OC)C(=O)/C(=C\c1ccc(C(=O)NOCc3ccccc3)cc1)C2`: the Ratio in the data set filed under Homo sapiens was > 7.
For the compound `COc1ccc2c(c1)CC(Cc1ccc(C(=O)NO)cc1)C2=O` (stereo not drawn), the IC50 was 55.2 µM with MCF7, 28.8 µM with MDA-MB-231 [1] and 18.6 µM with K562 [3]. Moreover, in data set [2], inhibition was half-maximal at 55.5 µM (IC50 at 72 h). Moreover, the selectivity ratio in [4] came to 2.99.
On to `COc1ccc2c(c1)C/C(=C/c1ccc(/C=C/C(=O)NOCc3ccccc3)cc1)C2=O`, for which the Ratio in the data set listed under Homo sapiens was determined as 2.5.
Consider `COc1cc(C2c3c(cc(OC)c(OC)c3OC)C(=O)C2Cc2ccc(CCC(=O)NO)cc2)cc(OC)c1OC` (stereo not drawn), for which the values for the IC50 with MCF7, in the data set with MDA-MB-231 [1] and in the data set with K562 [3] were 52.3 µM, 20.7 µM and 51.9 µM, respectively. For the same compound, half-maximal inhibition in [2] (IC50 at 72 h) was put at 76.2 µM. The selectivity ratio in data set [4] was 1.47. Moreover, in the data set filed under Homo sapiens, the Ratio was found to be 2.5.
With `C[C@@H]1C[C@H]2[C@@H]3CCC4=CC(=O)C=C[C@]4(C)[C@@]3(F)[C@@H](O)C[C@]2(C)[C@@]1(O)C(=O)CO` [DEXAMETHASONE], the Activity is 581.27 pg/mL in data set [10], 52.82% in data set [12], 1792.75 pg/mL in [14] and 40.5% in data set [16].
Take `COc1cc(C2/C(=C/c3ccc(C(=O)NO)cc3)C(=O)c3cc(OC)c(OC)c(OC)c32)cc(OC)c1OC` (stereo not drawn): the IC50 in the data set with MCF7 was 60.1 µM; in the data set on MDA-MB-231 [1], > 100 µM; with K562 [3] it was 47.7 µM. The compound also returned an IC50 at 72 h in data set [2] of 72.2 µM. Also, in [4], the selectivity ratio stood at 1.51. Besides, the Ratio result in the data set listed under Homo sapiens was “inactive”.
As for `COc1cccc2c1C(=O)c1c(O)c3c(c(O)c1C2=O)C[C@@](O)(C(=O)CO)C[C@@H]3O[C@H]1C[C@H](N)[C@H](O)[C@H](C)O1` [DOXORUBICIN], the IC50 was 0.57 µM in the data set with MDA-MB-231 [1] and 5.23 µM in the data set with K562 [3]. In data set [2], this compound showed an IC50 at 72 h of 1.87 µM. The outcome in the data set with MDA-MB-231 [18] was Active.
Regarding `COc1cc(C2/C(=C/c3ccc(/C=C/C(=O)NOC(C)=O)cc3)C(=O)c3cc(OC)c(OC)c(OC)c32)cc(OC)c1OC` (stereo not drawn), the IC50 stood at 75 µM in the data set on MCF7, 19.1 µM in the data set with MDA-MB-231 [1] and 23.6 µM with K562 [3]. The IC50 at 72 h in data set [2] stood at 47.5 µM. Also, in data set [4], the selectivity ratio is 2.01. For the same compound, in the data set filed under Homo sapiens, the Ratio result was “inactive”.
On to `COc1cc2c(cc1OC)C(=O)/C(=C\c1ccc(C(=O)NO)cc1)C2`, for which the results for the IC50 in the data set with MCF7, with MDA-MB-231 [1] and in the data set with K562 [3] were > 100 µM, > 100 µM and 46.9 µM, respectively. In data set [2], this compound returned an IC50 at 72 h of 88.4 µM. In data set [4], the selectivity ratio was 1.88. The Ratio in the data set filed under Homo sapiens is > 7.
`COc1cc2c(cc1OC)C(=O)C(Cc1ccc(C(=O)NO)cc1)C2` (stereo not drawn): the IC50 with MCF7, with MDA-MB-231 [1] and in the data set on K562 [3] was > 100 µM each time. The compound further had an IC50 at 72 h in data set [2] of 193 µM.
